{"data": "Assay results collected from several papers", "target": "Serine/threonine-protein kinase PRP4 homolog (PRPF4B, Homo sapiens, UniProt Q13523)", "note": "Lines come from different studies, so protocols differ."}
{"SMILES": "Cc1ccc(C(=O)NCc2ccsc2)cc1C#Cc1cn(C(C)C)c2ncnc(N)c12", "assay": "enzyme activity, inhibitor", "setting": "1 µM", "measurement": "activity vs control", "result": "114%"}
{"SMILES": "CN1CC(Oc2cnc(C#N)cc2-c2ccn3nc(NC(=O)C4CC4)cc3c2)C1", "assay": "enzyme activity, inhibitor", "setting": "1 µM", "measurement": "inhibition", "result": "3%"}
{"SMILES": "Cc1ccc(C(=O)Nc2ccc(CN3CCN(C)CC3)c(C(F)(F)F)c2)cc1C#Cc1cnc2cccnn12", "assay": "enzyme activity, inhibitor", "setting": "23.5 nM", "measurement": "remaining activity", "result": "91%"}
{"SMILES": "c1ccc(CNc2nc(N3CCOc4ccccc43)nc3c2CCCC3)cc1", "assay": "target engagement in cells, inhibitor, chemoproteomics", "setting": "20 mM", "measurement": "inhibition", "result": "-6.7%"}
{"SMILES": "CC(=O)c1c(NS(C)(=O)=O)c2cc(-c3ccc(Cl)cc3)c(-c3ccc(Cl)cc3Cl)nc2n(C)c1=O", "assay": "cell-free assay, competition with immobilised ligand", "setting": "1 µM", "measurement": "remaining binding", "result": "83%"}
{"SMILES": "Nc1ncnc2occ(-c3ccc(NC(=O)Nc4cc(C(F)(F)F)ccc4F)cc3)c12", "assay": "cell-free assay, inhibitor", "setting": "20 µM", "measurement": "remaining signal", "result": "100%"}
{"SMILES": "CCCCNc1ncc2c(-c3ccc(F)cc3)nn(C[C@H]3CC[C@H](N)CC3)c2n1", "assay": "target engagement in cells, inhibitor, chemoproteomics", "setting": "20 mM", "measurement": "inhibition", "result": "-1.2%"}
{"SMILES": "COc1ccc2c(O[C@@H]3C[C@H]4C(=O)N[C@]5(C(=O)O)CC5/C=C\\CCCCC[C@H](NC(=O)OC5CCCC5)C(=O)N4C3)cc(-c3csc(NC(=O)C(C)C)n3)nc2c1C (some centres unmarked)", "assay": "cell-free assay, competition with immobilised ligand", "setting": "1 µM", "measurement": "remaining binding", "result": "93%"}
